Here are results for four compounds from ChEMBL document CHEMBL2074309, “The drug transporter P-glycoprotein limits oral absorption and brain entry of HIV-1 protease inhibitors” (J Clin Invest, 1998).

Series [1] has as its target ATP-dependent translocase ABCB1 (Mus musculus, UniProt P21447). The series is described as follows: TP_TRANSPORTER: increase in brain concentration in mdr1a(-/-) mouse. The series is classed as functional, organism-based. Particulars: in vivo. The gist of the method: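 Male mdr1a(-/-) (FVB/TacBR-[KO]mdr1aN7) and matched mdr1a(+/+) FVB/NTacBR mice, 6–12 wk, three per group. [14C]-drug (indinavir 1.5 mg/kg, nelfinavir 3 mg/kg, saquinavir 2 mg/kg) in ethanol/0.9% saline, given i.v. into tail vein over 10 min. At 4 h, isoflurane anesthesia, orbital exsanguination, brain homogenized in 4% BSA. Total radioactivity by scintillation; value is (-/-)/(+/+) ratio of brain levels.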

In series [2] the target is T1, ATP-dependent translocase ABCB1 (Homo sapiens, UniProt P08183). As to the kind of experiment: TP_TRANSPORTER: transepithelial transport (basal to apical) in MDR1-expressing LLC-PK1 cells. The series is classed as functional, cell-based. As to conditions: pig. The gist of the method: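 L-MDR1 cells (LLC-PK1 expressing MDR1) plated at 4×10^5 cells/12-mm well on 3.0 µm polycarbonate Transwell filters, used day 4; resistance ≥200 Ω after blank correction. Serum-free Optimem; [14C]-drug 5 µM added to basal compartment, apical radioactivity sampled at 1, 2, 3, 4 h by scintillation, given as % of total added; parental LLC-PK1 run alongside; mean ± SE, ≥3 experiments.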
T1 sequence (P08183 whole entry): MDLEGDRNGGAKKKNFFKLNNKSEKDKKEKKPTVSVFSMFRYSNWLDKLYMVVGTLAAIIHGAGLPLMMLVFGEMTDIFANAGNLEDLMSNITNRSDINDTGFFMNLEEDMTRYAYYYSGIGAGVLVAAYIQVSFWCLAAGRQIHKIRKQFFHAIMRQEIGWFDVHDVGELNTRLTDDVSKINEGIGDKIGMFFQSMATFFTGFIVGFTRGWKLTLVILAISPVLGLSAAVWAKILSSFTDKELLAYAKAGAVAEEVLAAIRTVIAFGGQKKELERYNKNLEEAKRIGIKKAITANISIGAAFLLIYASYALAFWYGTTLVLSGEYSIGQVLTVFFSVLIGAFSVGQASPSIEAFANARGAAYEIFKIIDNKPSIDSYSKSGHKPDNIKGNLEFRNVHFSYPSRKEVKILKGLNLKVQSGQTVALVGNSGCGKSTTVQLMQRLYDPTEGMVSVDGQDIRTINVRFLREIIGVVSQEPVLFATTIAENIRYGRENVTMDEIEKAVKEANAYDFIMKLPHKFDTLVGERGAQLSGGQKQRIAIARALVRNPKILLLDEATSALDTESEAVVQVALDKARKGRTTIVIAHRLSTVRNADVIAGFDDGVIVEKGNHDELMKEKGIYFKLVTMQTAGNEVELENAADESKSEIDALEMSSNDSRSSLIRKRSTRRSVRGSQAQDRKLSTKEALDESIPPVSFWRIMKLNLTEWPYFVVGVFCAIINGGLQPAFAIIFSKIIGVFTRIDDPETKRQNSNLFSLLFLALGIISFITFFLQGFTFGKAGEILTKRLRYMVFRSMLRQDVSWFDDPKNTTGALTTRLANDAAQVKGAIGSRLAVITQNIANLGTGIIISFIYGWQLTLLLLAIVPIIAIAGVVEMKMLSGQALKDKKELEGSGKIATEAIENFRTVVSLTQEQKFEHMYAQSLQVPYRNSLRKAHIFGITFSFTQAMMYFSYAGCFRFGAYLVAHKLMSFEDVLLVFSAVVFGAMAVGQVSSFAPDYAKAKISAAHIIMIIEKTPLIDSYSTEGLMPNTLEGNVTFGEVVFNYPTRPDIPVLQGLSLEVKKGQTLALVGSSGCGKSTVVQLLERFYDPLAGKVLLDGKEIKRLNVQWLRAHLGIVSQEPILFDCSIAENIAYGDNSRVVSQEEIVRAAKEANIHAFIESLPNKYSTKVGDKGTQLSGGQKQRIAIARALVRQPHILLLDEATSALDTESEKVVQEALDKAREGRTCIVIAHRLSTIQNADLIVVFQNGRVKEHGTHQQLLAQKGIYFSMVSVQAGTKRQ

Series [3] addresses T1, ATP-dependent translocase ABCB1. As to the kind of experiment: TP_TRANSPORTER: inhibition of Nelfinavir transepithelial transport (basal to apical) (Nrlfinavir: 5 uM, PSC-833: 1 uM) in Caco-2 cells. Type of series: functional, cell-based. As to conditions: caco-2, 1 µM. The gist of the method:
(§1)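 Caco-2 monolayers on 0.4 µm polycarbonate Transwell filters, plated at 10^5 cells/12-mm well, used on day 4; wells with resistance ≥200 Ω (blank-corrected) used. […] Radioactivity reaching apical side sampled at 1, 2, 3, 4 h, expressed as % of added; mean ± SE, ≥3 experiments.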

For series [4] the target is unchanged. The series is described as follows: TP_TRANSPORTER: inhibition of Saquinavir transepithelial transport (basal to apical) (Saquinavir: 5 uM, PSC-833: 1 uM) in Caco-2 cells. The series is classed as functional, cell-based. As to conditions: caco-2, 1 µM. The gist of the method:
as §1

For series [5] the target is unchanged. As to the kind of experiment: TP_TRANSPORTER: inhibition of Indinavir transepithelial transport (basal to apical) (Indinavir: 5 uM, PSC-833: 1 uM) in Caco-2 cells. Type of series: functional, cell-based. Particulars: caco-2, 1 µM. A digest of the protocol:
as §1

Chain of ATP-dependent translocase ABCB1 (Mus musculus, UniProt P21447) (P21447 whole entry): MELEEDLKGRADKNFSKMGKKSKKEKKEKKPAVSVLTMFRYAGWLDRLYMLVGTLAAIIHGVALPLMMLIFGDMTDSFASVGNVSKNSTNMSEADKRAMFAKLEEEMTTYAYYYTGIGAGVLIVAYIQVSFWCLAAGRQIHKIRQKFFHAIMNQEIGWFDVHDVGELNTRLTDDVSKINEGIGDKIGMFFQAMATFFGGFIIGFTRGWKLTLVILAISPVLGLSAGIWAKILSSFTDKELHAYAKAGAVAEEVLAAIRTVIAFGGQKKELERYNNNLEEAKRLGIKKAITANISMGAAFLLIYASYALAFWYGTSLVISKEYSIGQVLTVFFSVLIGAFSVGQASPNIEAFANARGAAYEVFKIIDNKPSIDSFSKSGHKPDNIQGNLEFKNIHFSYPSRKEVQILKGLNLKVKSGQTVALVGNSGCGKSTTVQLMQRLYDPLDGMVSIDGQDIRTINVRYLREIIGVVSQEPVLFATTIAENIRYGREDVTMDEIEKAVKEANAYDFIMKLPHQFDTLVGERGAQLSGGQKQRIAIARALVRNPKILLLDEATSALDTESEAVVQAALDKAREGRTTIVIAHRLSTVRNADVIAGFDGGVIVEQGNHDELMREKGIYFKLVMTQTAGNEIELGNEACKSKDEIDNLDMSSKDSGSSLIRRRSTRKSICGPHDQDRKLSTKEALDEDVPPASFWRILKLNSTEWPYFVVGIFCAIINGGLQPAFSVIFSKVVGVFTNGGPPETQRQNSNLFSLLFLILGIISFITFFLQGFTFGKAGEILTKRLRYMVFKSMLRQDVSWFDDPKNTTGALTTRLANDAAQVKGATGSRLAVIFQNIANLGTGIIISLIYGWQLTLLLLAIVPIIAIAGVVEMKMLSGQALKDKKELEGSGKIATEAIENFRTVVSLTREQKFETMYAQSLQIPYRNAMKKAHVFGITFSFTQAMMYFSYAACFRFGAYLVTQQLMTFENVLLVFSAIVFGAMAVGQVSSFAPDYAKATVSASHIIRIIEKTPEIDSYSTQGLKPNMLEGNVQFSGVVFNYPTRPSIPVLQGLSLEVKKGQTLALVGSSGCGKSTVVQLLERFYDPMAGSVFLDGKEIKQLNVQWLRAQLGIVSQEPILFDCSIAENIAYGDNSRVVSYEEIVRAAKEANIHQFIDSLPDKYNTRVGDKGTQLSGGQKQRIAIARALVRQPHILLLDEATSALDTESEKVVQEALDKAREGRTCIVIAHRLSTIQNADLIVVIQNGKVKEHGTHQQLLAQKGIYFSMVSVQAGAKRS

Consider `CC(C)(C)NC(=O)[C@@H]1C[C@@H]2CCCC[C@@H]2CN1C[C@@H](O)[C@H](Cc1ccccc1)NC(=O)[C@H](CC(N)=O)NC(=O)c1ccc2ccccc2n1`, for which the Activity entry in series [1] is “substrate [+]”.

For the compound `CC(C)(C)NC(=O)[C@@H]1CN(Cc2cccnc2)CCN1C[C@@H](O)C[C@@H](Cc1ccccc1)C(=O)N[C@H]1c2ccccc2C[C@H]1O.O`, the Activity result in series [2] and in series [1] was “substrate [+]” in each case.

On to `Cc1c(O)cccc1C(=O)N[C@@H](CSc1ccccc1)[C@H](O)CN1C[C@H]2CCCC[C@H]2C[C@H]1C(=O)NC(C)(C)C`, for which the Activity result in series [2] and in series [1] was “substrate [+]” each time.

As to `C/C=C/C[C@@H](C)C(=O)[C@H]1C(=O)N[C@@H](C(C)C)C(=O)N(C)CC(=O)N(C)[C@@H](CC(C)C)C(=O)N[C@@H](C(C)C)C(=O)N(C)[C@@H](CC(C)C)C(=O)N[C@@H](C)C(=O)N[C@H](C)C(=O)N(C)[C@@H](CC(C)C)C(=O)N(C)[C@@H](CC(C)C)C(=O)N(C)[C@@H](C(C)C)C(=O)N1C` [VALSPODAR], the Activity entry in series [3], in series [4] and in series [5] was “inhibitor [+]” throughout.
